Key:
Type in all cases: functional
[1] = tested on: Rattus norvegicus; assay: Compound was tested for inhibition of cholesterol biosynthesis in rats by intravenous (iv) dose of 22 uM/Kg
Outline: (§1)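 Fasted rats, dosed orally or intravenously as the line states; the read-out is inhibition of cholesterol biosynthesis from acetate.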

[2] = species: Rattus norvegicus; assay: (§2) Esterase susceptibility was determined from the initial rate of aldehyde release upon incubation of the prodrug with homogenized rat small intestinal mucosa relative to compound 9
[3] = tested on: Rattus norvegicus; assay: Compound was tested for inhibition of cholesterol biosynthesis in rats by oral dosing (po).; outline: as §1
[4] = tested on: Rattus norvegicus; assay: Compound was tested for inhibition of cholesterol biosynthesis in rats by oral dose of 28 uM/Kg; conditions: at 28 µmol/kg
[5] = tested on: Rattus norvegicus; assay: Compound was tested for inhibition of cholesterol biosynthesis in rats by intravenous (iv) dosing.; outline: as §1
[6] = tested on: Rattus norvegicus; assay: Compound was tested for inhibition of cholesterol biosynthesis in rats by intravenous (iv) dose of 4 uM/Kg; outline: as §1
[7] = species: Rattus norvegicus; assay: as §2; remark: listed apart in the source
Outline: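 A rat intestinal mucosal esterase preparation was incubated with 200 μM prodrug in 20 mM Tris, pH 7.0, at 37 °C. Timed aliquots were quenched with 0.5 M sodium acetate, pH 3.8. Released aldehyde was measured colorimetrically with methylbenzothiazolinehydrazone/ferric chloride (A625) against an aldehyde standard curve. Initial rate is given as pmol aldehyde/min per esterase unit, normalised to a reference prodrug.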

Row | SMILES | Relative esterase susceptibility [2] | ED50 [3] [µmol/kg] | ED50 [5] [µmol/kg] | further results
1 | CC(C)=CCC/C(C)=C/CC/C(C)=C/CCCC(P(=O)(OCOC(=O)C(C)(C)C)OCOC(=O)C(C)(C)C)S(=O)(=O)[O-].[K+] (centres undefined) | 1 | 3.9 | – | Inhibition [1]: -40%
2 | CC(C)=CCC/C(C)=C/CC/C(C)=C/CCCC(P(=O)(OC(C)OC(=O)C(C)(C)C)OC(C)OC(=O)C(C)(C)C)S(=O)(=O)[O-].[K+] (centres undefined) | 0.2 | – | – | Inhibition [4]: -35%
3 | CC(C)=CCC/C(C)=C/CC/C(C)=C/CCCC(P(=O)(OC(C)OC(=O)c1ccccc1)OC(C)OC(=O)c1ccccc1)S(=O)(=O)[O-].[K+] (centres undefined) | 0.21 | – | – | Inhibition [4]: -33%
4 | CC(C)C(=O)OC(OP(=O)(OC(OC(=O)C(C)C)C(C)C)C(CCCc1cccc(Oc2ccccc2)c1)S(=O)(=O)[O-])C(C)C.[K+] (centres undefined) | – | – | – | Inhibition [4]: -45%
5 | CC(C)=CCC/C(C)=C/CC/C(C)=C/CCCC(P(=O)(OCOC(=O)c1ccccc1)OCOC(=O)c1ccccc1)S(=O)(=O)[O-].[K+] (centres undefined) | 1.5 | 15 | 1.5 | –
6 | CC(C)=CCC/C(C)=C/CC/C(C)=C/CCCC(P(=O)(OCOC(=O)CC1CCCCC1)OCOC(=O)CC1CCCCC1)S(=O)(=O)[O-].[K+] (centres undefined) | 0.49 | 4.1 | – | Inhibition [6]: -35%
7 | CC(C)=CCC/C(C)=C/CC/C(C)=C/CCCC(P(=O)(OCOC(=O)C(C)C)OCOC(=O)C(C)C)S(=O)(=O)[O-].[K+] (centres undefined) | – | 18.8 | 1.7 | Relative esterase susceptibility [7]: 8.1
8 | CCCCCCC(=O)OCOP(=O)(OCOC(=O)CCCCCC)C(CCC/C=C(\C)CC/C=C(\C)CCC=C(C)C)S(=O)(=O)[O-].[K+] (centres undefined) | 6.5 | 14 | 0.18 | –
9 | CC(C)(C)C(=O)OCOP(=O)(OCOC(=O)C(C)(C)C)C(CCCc1cccc(Oc2ccccc2)c1)S(=O)(=O)[O-].[K+] (centres undefined) | 15 | 3.5 | 1.7 | –
10 | CC(OC(=O)C(C)C)OP(=O)(OC(C)OC(=O)C(C)C)C(CCCc1cccc(Oc2ccccc2)c1)S(=O)(=O)O (centres undefined) | – | 10.1 | – | –
11 | CC(OC(=O)C(C)(C)C)OP(=O)(OC(C)OC(=O)C(C)(C)C)C(CCCc1cccc(Oc2ccccc2)c1)S(=O)(=O)[O-].[K+] (centres undefined) | 0.45 | 12.8 | – | –
12 | O=P(O)(O)C(CCCc1cccc(Oc2ccccc2)c1)S(=O)(=O)O (centres undefined) | – | 19.5 | 0.2 | –
13 | CCC(=O)OC(OP(=O)(OC(OC(=O)CC)C(C)C)C(CCC/C=C(\C)CC/C=C(\C)CCC=C(C)C)S(=O)(=O)[O-])C(C)C.[K+] (centres undefined) | 1.1 | – | – | Inhibition [4]: -43%
14 | CCC(=O)OC(C)OP(=O)(OC(C)OC(=O)CC)C(CCC/C=C(\C)CC/C=C(\C)CCC=C(C)C)S(=O)(=O)[O-].[K+] (centres undefined) | 1.7 | 11.6 | 7 | –
15 | CCC(=O)OC(OP(=O)(OC(OC(=O)CC)C(C)C)C(CCCc1cccc(Oc2ccccc2)c1)S(=O)(=O)O)C(C)C (centres undefined) | – | 7.9 | – | –
16 | CCC(=O)OC(C)OP(=O)(OC(C)OC(=O)CC)C(CCCc1cccc(Oc2ccccc2)c1)S(=O)(=O)[O-].[K+] (centres undefined) | 17 | 12.6 | – | –
17 | CC(C)=CCC/C(C)=C/CC/C(C)=C/CCCC(P(=O)(O)O)S(=O)(=O)O (centres undefined) | – | 16.5 | 0.25 | –
18 | CCC(=O)OC(CC)OP(=O)(OC(CC)OC(=O)CC)C(CCCc1cccc(Oc2ccccc2)c1)S(=O)(=O)O (centres undefined) | – | 10.9 | – | –

Reference: ChEMBL document CHEMBL1129471, “Orally active squalene synthase inhibitors: bis((acyloxy)alkyl) prodrugs of the alpha-phosphonosulfonic acid moiety” (J Med Chem, 1996)
